Source: ChEMBL document CHEMBL2046342, “Re-engineering aryl methylcarbamates to confer high selectivity for inhibition of Anopheles gambiae versus human acetylcholinesterase” (2012)
≈ marks a conversion by molar mass, not a printed value.

Key:
Anopheles gambiae [1] = experiment: Toxicity in Anopheles gambiae G3 assessed as mortality treated as tarsal contact using dried filter papers after 24 hrs; format: functional; details: G3, 24 h
[2] = Selectivity ratio of Ki for Anopheles gambiae AChE to Ki for human recombinant AChE
Method in brief: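 Ratio ki(Ag)/ki(h) of apparent second-order inactivation constants, both from Ellman-assay kobs vs [I] slopes using purified recombinant AgAChE and recombinant hAChE. Error in the ratio was computed by standard propagation of error.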

[3] = target: Acetylcholinesterase (Homo sapiens) (UniProt P22303); experiment: Inhibition of human recombinant AChE after 6 mins by Ellman assay
Method in brief: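 Recombinant human AChE was assayed by Ellman method for time-dependent inactivation at fixed inhibitor concentrations. Pseudo-first-order kobs was taken from ln(v/v0) vs incubation time. Three or more inhibitor levels gave kobs vs [I], and its linear slope gave apparent ki (mM⁻¹ min⁻¹). DMSO was held at 0.1% (v/v) final.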

[4] = target: Acetylcholinesterase (Anopheles gambiae) (UniProt Q869C3); experiment: Inhibition of Anopheles gambiae AChE expressed in Escherichia coli after 6 mins by Ellman assay
Method in brief: (§1)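 Time-dependent inactivation of recombinant AgAChE (purified to 2,500 ± 100 U/mg) monitored by Ellman assay. Residual velocity (v/v0) was measured against incubation time at fixed inhibitor levels, and kobs came from the ln(v/v0) vs t slope. kobs at three or more [I] was plotted against [I], and the linear slope gave apparent second-order ki (mM⁻¹ min⁻¹). Final DMSO was constant at 0.1% (v/v).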

Anopheles gambiae [5] = experiment: Toxicity in anesthetized Anopheles gambiae G3 assessed as mortality treated as topical application assessed per mosquito after 24 hrs; format: functional
[6] = target: Acetylcholinesterase (Anopheles gambiae) (UniProt Q869C3); experiment: Inhibition of Anopheles gambiae AChE; details: concentration not given here; method in brief: as §1
[7] = Selectivity ratio of Torpedo californica AChE to human AChE
Anopheles gambiae [8] = experiment: Toxicity in Anopheles gambiae G3 assessed as mortality at 1000 ug/ml treated as tarsal contact using dried filter papers after 24 hrs; format: functional
Method in brief: (§2)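 Tarsal contact assay. Filter papers were treated with ethanolic carbamate solutions and dried, and adult Anopheles gambiae were exposed for 1 h. Mortality was scored after 24 h. Concentrations refer to the solutions used to treat the papers.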

[9] = target: Acetylcholinesterase (Anopheles gambiae) (UniProt Q869C3); experiment: Inhibition of Anopheles gambiae AChE at 6 uM after 1 hr
Anopheles gambiae [10] = experiment: Toxicity in Anopheles gambiae G3 assessed as mortality at 250 ug/ml treated as tarsal contact using dried filter papers after 24 hrs; format: functional; method in brief: as §2

Sequence of Acetylcholinesterase (Homo sapiens) (P22303 whole entry): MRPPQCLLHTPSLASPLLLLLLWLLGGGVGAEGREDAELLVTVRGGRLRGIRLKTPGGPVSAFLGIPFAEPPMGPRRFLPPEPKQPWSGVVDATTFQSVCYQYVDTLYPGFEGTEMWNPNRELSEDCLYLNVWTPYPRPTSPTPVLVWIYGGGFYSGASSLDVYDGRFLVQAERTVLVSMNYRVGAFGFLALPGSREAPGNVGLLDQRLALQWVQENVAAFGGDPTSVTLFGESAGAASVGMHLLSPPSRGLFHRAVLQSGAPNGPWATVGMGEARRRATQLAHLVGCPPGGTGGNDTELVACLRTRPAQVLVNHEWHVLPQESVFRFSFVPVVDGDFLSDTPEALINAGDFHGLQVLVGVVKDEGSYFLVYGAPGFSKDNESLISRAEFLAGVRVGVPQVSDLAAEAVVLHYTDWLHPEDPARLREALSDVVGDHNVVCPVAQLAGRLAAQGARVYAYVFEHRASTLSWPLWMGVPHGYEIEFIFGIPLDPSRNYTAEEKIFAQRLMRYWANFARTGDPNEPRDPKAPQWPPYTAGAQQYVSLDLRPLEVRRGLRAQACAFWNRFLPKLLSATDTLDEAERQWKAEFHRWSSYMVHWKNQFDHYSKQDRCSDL
Sequence of Acetylcholinesterase (Anopheles gambiae) (Q869C3 39-737 limits assumed): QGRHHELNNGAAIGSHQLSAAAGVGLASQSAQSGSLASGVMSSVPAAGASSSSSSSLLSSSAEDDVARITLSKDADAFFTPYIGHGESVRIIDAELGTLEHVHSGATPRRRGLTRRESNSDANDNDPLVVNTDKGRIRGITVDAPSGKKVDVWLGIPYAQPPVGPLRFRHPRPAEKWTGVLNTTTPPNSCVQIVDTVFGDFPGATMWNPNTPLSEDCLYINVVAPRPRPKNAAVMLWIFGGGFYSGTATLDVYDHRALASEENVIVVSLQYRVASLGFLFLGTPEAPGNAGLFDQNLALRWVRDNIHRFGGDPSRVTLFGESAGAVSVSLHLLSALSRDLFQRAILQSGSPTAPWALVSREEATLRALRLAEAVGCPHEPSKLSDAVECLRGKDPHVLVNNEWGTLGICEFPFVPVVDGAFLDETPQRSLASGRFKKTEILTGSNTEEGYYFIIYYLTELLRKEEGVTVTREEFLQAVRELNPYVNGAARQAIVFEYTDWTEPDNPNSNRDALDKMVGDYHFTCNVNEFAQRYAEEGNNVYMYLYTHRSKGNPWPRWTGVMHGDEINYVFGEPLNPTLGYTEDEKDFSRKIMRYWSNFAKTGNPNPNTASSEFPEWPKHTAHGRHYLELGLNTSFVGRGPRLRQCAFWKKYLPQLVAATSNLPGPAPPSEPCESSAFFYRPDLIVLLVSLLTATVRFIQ

| Compound | LC50 (Anopheles gambiae [1]) [µg/mL] | Ratio Ki [2] | Kinact [3] [M⁻¹ s⁻¹] | apparent second-order inhibition rate constant ki [4] [M⁻¹ s⁻¹] | LD50 (Anopheles gambiae [5]) [ng] | inhibition [6] [%] | Selectivity ratio [7] | Activity (Anopheles gambiae [8]) [%] | inhibition [9] [%] | Activity (Anopheles gambiae [10]) [%] |
| --- | --- | --- | --- | --- | --- | --- | --- | --- | --- | --- |
| CCCCc1cccc(OC(=O)NC)c1 | 237 (≈ 1140 µM) | 23 | 535 | 12400 | – | – | – | – | – | – |
| C=C(C)CSc1ccccc1OC(=O)NC | 317 (≈ 1340 µM) | 55 | 125 | 6900 | 12 | – | – | – | – | – |
| CNC(=O)Oc1ccccc1OC(C)C [PROPOXUR] | 39 (≈ 186 µM) | 16 | 283 | 4430 | 3.2 | 49 | – | – | – | – |
| CCN(C)C(=O)Oc1cccc([C@H](C)N(C)C)c1 | – | – | – | – | – | – | 1500 | – | – | – |
| CNC(=O)Oc1ccccc1OCC(C)C | 290 (≈ 1300 µM) | 81 | 10.8 | 880 | 19 | – | – | – | – | – |
| CNC(=O)Oc1ccccc1OCC1CCCC1 | – | 36 | 4.67 | 163 | – | – | – | – | – | – |
| CCC(C)CSc1ccccc1OC(=O)NC (racemic) | – | 48 | 280 | 13400 | – | – | – | – | – | – |
| CNC(=O)Oc1cccc2c1OC(C)(C)O2 [BENDIOCARB] | 16 (≈ 71.7 µM) | 7.6 | 1850 | 14000 | 0.74 | 49 | – | – | – | – |
| C=C(C)COc1ccccc1OC(=O)NC | – | 84 | 12.3 | 1040 | – | – | – | – | – | – |
| CNC(=O)Oc1cccc(CC(C)C)c1 | – | 28 | 91.7 | 2580 | – | – | – | – | – | – |
| CNC(=O)Oc1cccc(C(C)(C)C(F)(F)F)c1 | 61 (≈ 233 µM) | 11 | 2320 | 26300 | – | – | – | – | – | – |
| CCC(C)c1cccc(OC(=O)NC)c1 (racemic) | 31 (≈ 150 µM) | 5.3 | 31800 | 167000 | 1.6 | – | – | – | – | – |
| CNC(=O)Oc1ccccc1OCC1CCCCC1 | – | 2.3 | 3.5 | 8 | – | – | – | – | – | – |
| CNC(=O)Oc1cccc(C(C)(C)C)c1 | 37 (≈ 179 µM) | 12 | 2100 | 25200 | 4.5 | – | – | – | – | – |
| CCC(CC)CCc1ccccc1OC(=O)NC | – | 100 | 12.5 | 1260 | – | – | – | – | – | – |
| CNC(=O)Oc1cccc(C(C)C)c1 | – | 8.5 | 6380 | 54500 | – | – | – | – | – | – |
| CCC(CC)COc1ccccc1OC(=O)NC | – | 530 | 8 | 4250 | 81 | – | – | 27 | – | – |
| CCC(CC)CSc1ccccc1OC(=O)NC | – | 130 | 242 | 30800 | 10 | – | – | 27 | – | – |

| Compound | LC50 (Anopheles gambiae [1]) [µg/mL] | Ratio Ki [2] | Kinact [3] [M⁻¹ s⁻¹] | apparent second-order inhibition rate constant ki [4] [M⁻¹ s⁻¹] | LD50 (Anopheles gambiae [5]) [ng] | inhibition [6] [%] | Selectivity ratio [7] | Activity (Anopheles gambiae [8]) [%] | inhibition [9] [%] | Activity (Anopheles gambiae [10]) [%] |
| --- | --- | --- | --- | --- | --- | --- | --- | --- | --- | --- |
| CC[Si](C)(C)c1cccc(OC(=O)NC)c1 | 169 (≈ 712 µM) | 14 | 1830 | 25200 | 8 | – | – | – | – | – |
| CNC(=O)Oc1ccccc1 | – | 13 | 3.33 | 45.8 | – | – | – | – | – | – |
| CNC(=O)Oc1ccccc1SCC(C)C | 212 (≈ 886 µM) | 81 | 108 | 8770 | 10 | – | – | – | – | – |
| CNC(=O)Oc1ccccc1SC | – | 14 | 85 | 1150 | – | – | – | – | – | – |
| CNC(=O)Oc1ccccc1C | – | 5.4 | 4 | 21.8 | – | – | – | – | – | – |
| CCCC(C)(C)c1cccc(OC(=O)NC)c1 | 236 (≈ 1000 µM) | 4.9 | 22700 | 112000 | – | – | – | – | – | – |
| CNC(=O)Oc1cccc(CCC(C)C)c1 | 342 (≈ 1550 µM) | 53 | 86.7 | 4530 | – | – | – | – | – | – |
| CNC(=O)Oc1cccc([Si](C)(C)C)c1 | – | 9.6 | 1130 | 10800 | – | – | – | – | – | – |
| CNC(=O)Oc1cccc2c1OC(C)(C)C2 [CARBOFURAN] | 16 (≈ 72.3 µM) | 6.1 | 7130 | 43700 | 0.85 | 49 | – | – | – | – |
| CCC(C)(C)c1cccc(OC(=O)NC)c1 | 115 (≈ 520 µM) | 9.7 | 13100 | 127000 | – | – | – | – | – | – |
| CCCc1cccc(OC(=O)NC)c1 | 41 (≈ 212 µM) | 14 | 1060 | 14700 | – | – | – | – | – | – |
| CNC(=O)Oc1cccc2ccccc12 | – | – | – | – | – | 49 | – | – | – | – |
| C[N+](C)(C)CCCCCCCCCCCCCCCCCCSS(C)(=O)=O | – | – | – | – | – | – | – | – | > 95 | – |
| CNC(=O)Oc1cccc(C)c1 [METOLCARB] | 712 (≈ 4310 µM) | 33 | 8.67 | 287 | – | – | – | – | – | – |
| CCC(C)(CC)c1cccc(OC(=O)NC)c1 | – | 9.5 | 9220 | 88000 | – | – | – | – | – | 72 |
| CCC(C)COc1ccccc1OC(=O)NC (racemic) | 445 (≈ 1880 µM) | 216 | 9.67 | 2080 | 33 | – | – | – | – | – |
| CCC(CC)COc1cccc(OC(=O)NC)c1 | – | 5.8 | 83.3 | 480 | – | – | – | – | – | – |
| CCC(C)(c1cccc(OC(=O)NC)c1)C(F)(F)F (racemic) | 68 (≈ 247 µM) | 8.7 | 6250 | 54500 | – | – | – | – | – | – |
